# Results reported in ChEMBL document CHEMBL1130286, “Nicotinamide derivatives as a new class of gastric H+/K(+)-ATPase inhibitors. 1. Synthesis and structure-activity relationships of N-substituted 2-(benzhydryl- and benzylsulfinyl)nicotinamides” (J Med Chem, 1997).
# The source made the active and inactive calls. The calls are words filed in the database; no cut-off is given here.
# Legend:
# [1] = system: Potassium-transporting ATPase (Oryctolagus cuniculus); assay: Percent inhibition of [14C]aminopyrine (AP) accumulation in dibutyryl cAMP stimulated rbbit parietal cells at 10 uM
# [2] = target: Potassium-transporting ATPase (Oryctolagus cuniculus); assay: Inhibition of [14C]aminopyrine (AP) accumulation stimulated by dibutyryl cyclic AMP in isolated rabbit parietal cells
# [3] = species: Rattus norvegicus; assay: Inhibition of histamine induced gastric acid secretion in pylorus-ligated rats; assay type: functional; conditions: Stomach
# How it was run: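 Male Wistar rats (~200 g) were fasted 24 h with water allowed, 4-7 per group. Under urethane (1 g/kg) the pylorus was ligated, and drug or vehicle was given intraduodenally right after ligation. Histamine (30 mg/kg) was given sc 30 min later. After 3 h, gastric juice volume was measured and acid titrated to pH 7 with 0.01 N NaOH. Total acid output versus controls gave percent inhibition.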
# [4] = t1/2 is the time taken for the conversion of nicotinamides to isothiazolopyridine at pH=1.0; assay type: ADME
# How it was run: (§1)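 Compound from a 10 µM DMSO solution was diluted into 100 mM HCl (pH 1) or pH-adjusted McIlvaine buffer (pH 3-7) containing Triton. Mixtures were incubated at 37 °C for various times. Remaining compound was measured by reversed-phase C18 HPLC (CH₃CN/10 mM phosphate pH 7.0) with UV detection at 254 nm, and half-lives were determined from these time points.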
# [5] = target: Potassium-transporting ATPase (Sus scrofa, UniProt P19156); assay: Inhibition of porcine gastric H+/K+ ATPase; assay type: tissue-based, Stomach
# Sequence of Potassium-transporting ATPase (P18434 whole entry): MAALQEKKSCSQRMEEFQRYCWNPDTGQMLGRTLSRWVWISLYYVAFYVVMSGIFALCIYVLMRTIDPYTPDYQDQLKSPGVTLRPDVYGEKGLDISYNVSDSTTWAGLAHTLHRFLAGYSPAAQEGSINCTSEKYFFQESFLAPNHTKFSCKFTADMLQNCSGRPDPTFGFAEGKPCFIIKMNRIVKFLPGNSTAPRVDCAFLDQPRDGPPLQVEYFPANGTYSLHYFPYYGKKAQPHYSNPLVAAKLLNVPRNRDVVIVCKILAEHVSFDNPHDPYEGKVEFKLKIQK
# Sequence of Potassium-transporting ATPase (P19156 whole entry): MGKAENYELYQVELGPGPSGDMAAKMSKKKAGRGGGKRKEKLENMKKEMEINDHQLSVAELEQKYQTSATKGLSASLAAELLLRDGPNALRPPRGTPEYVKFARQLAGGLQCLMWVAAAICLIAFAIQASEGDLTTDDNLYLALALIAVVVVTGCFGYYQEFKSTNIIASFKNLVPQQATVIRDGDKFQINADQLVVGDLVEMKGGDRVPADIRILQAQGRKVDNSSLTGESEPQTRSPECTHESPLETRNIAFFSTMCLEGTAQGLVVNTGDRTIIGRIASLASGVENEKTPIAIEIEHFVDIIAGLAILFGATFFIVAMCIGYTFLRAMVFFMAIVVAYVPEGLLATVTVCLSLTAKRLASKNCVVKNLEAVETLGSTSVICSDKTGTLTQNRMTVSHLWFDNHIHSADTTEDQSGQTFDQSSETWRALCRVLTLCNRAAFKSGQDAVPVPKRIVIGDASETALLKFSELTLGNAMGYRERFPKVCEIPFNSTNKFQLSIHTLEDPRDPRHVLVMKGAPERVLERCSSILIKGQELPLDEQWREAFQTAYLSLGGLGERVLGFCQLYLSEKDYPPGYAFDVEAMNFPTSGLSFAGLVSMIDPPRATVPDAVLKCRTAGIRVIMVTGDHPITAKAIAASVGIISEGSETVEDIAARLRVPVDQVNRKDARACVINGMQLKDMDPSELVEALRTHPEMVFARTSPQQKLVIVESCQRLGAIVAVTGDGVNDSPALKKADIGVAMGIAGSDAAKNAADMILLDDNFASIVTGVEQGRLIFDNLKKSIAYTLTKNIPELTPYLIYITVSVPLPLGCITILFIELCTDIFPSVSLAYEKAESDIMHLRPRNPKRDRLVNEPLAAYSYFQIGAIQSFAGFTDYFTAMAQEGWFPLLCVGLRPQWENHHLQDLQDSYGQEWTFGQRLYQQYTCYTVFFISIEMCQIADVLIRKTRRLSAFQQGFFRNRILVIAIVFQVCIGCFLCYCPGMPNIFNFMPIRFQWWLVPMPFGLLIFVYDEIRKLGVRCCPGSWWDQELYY
# How it was run: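 Porcine gastric microsomes (15 µg protein) were preincubated 30 min at 37 °C with compound in 50 mM Tris-HCl pH 7.4, 4 mM MgCl₂ and 5 µg/mL gramicidin, with or without 20 mM KCl. Reaction was started with 2 mM ATP (final) and run 20 min at 37 °C, then stopped with trichloroacetic acid. Released phosphate was measured by the Sanui method. Activity was the K⁺-dependent rate, with the K⁺-free rate subtracted.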
# [6] = t1/2 is the time taken for the conversion of nicotinamides to isothiazolopyridine at pH=3.0; assay type: ADME
# How it was run: as §1
# [7] = species: Oryctolagus cuniculus; assay: Percent inhibition of [14C]aminopyrine (AP) accumulation stimulated by dibutyryl cyclic AMP in isolated rabbit parietal cells; assay type: functional
# How it was run: (§2)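 Parietal cells were isolated from rabbit gastric tissue, and the cell-rich fraction (1-2 × 10⁷ cells/300 µL) was put in Earle's balanced salt solution. The medium held 5.6 kBq [¹⁴C]aminopyrine, 25 mM HEPES-NaOH pH 7.4, 0.2% BSA and test compound. Cells were stimulated with 1 mM dbcAMP at 37 °C for 30 min under 95% O₂/5% CO₂, then centrifuged, solubilized and scintillation-counted. Counts with 0.1 mM dinitrophenol were subtracted, and IC50 came from regression lines.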
# [8] = system: Rattus norvegicus; assay: Percent inhibition of histamine induced gastric acid secretion in pylorus-ligated rats at 100 mg/Kg intraduodenal dose; conditions: Stomach
# [9] = system: Rattus norvegicus; assay: Percent inhibition of histamine induced gastric acid secretion in pylorus-ligated rats at 100 mg/Kg intraduodenal dose; Not effective; conditions: Stomach
# [10] = system: Rattus norvegicus; assay: Percent inhibition of histamine induced gastric acid secretion in pylorus-ligated rats at 10 mg/Kg intraduodenal dose; conditions: Stomach
# [11] = t1/2 is the time taken for the conversion of nicotinamides to isothiazolopyridine at pH=5.0; assay type: ADME
# How it was run: as §1
# [12] = t1/2 is the time taken for the conversion of nicotinamides to isothiazolopyridine at pH=7.0; assay type: ADME
# How it was run: as §1
# [13] = species: Oryctolagus cuniculus; assay: Percent inhibition of [14C]aminopyrine (AP) accumulation stimulated by dibutyryl uM; Not effective; assay type: functional
# How it was run: as §2
# [14] = species: Oryctolagus cuniculus; assay: Percent inhibition of [14C]aminopyrine (AP) accumulation stimulated by dibutyryl uM; assay type: functional
# How it was run: as §2
# [15] = system: Rattus norvegicus; assay: Percent inhibition of histamine induced gastric acid secretion in pylorus-ligated rats at 100 mg/Kg […] dose; Not effective; assay type: functional, organism-based; conditions: Stomach
# [16] = system: Rattus norvegicus; assay: Percent inhibition of histamine induced gastric acid secretion in pylorus-ligated rats at 3 mg/Kg intraduodenal dose; conditions: Stomach
structure (smiles),measurement,setting,value
CC(C)CNC(=O)c1cccnc1[S+]([O-])C(c1ccccc1)c1ccccc1 (stereo not given),inhibition,[1],1.3%
CCOc1cc(OC)ccc1C[S+]([O-])c1ncccc1C(=O)Nc1ccncc1 (stereo not given),IC50,[2],450 nM
same,ED50,[3],19 mg/kg
same,half-life,[4],< 1.2 min
same,IC50,[5],> 100000 nM
same,half-life,[6],0.71 h
COc1cc(C[S+]([O-])c2ncccc2C(=O)Nc2ccncc2)cc(OC)c1OC (stereo not given),half-life,[4],462 min
same,inhibition,[1],11.3%
Nc1ccc(NC(=O)c2cccnc2[S+]([O-])C(c2ccccc2)c2ccccc2)cc1 (stereo not given),inhibition,[1],57.4%
COCOc1cc(OC)ccc1C[S+]([O-])c1ncccc1C(=O)Nc1ccncc1 (stereo not given),IC50,[7],2200 nM
same,half-life,[4],< 1.2 min
same,inhibition in vivo at 100 mg/kg,[8],37.7%
same,half-life,[6],8.25 h
Cc1cc(C)c2ccc(NC(=O)c3cccnc3[S+]([O-])C(c3ccccc3)c3ccccc3)nc2n1 (stereo not given),inhibition,[9],inactive
same,inhibition,[1],68.6%
O=c1c2cccnc2sn1-c1ccccc1,IC50,[5],190 nM
O=C(Nc1ccccc1)c1cccnc1[S+]([O-])C(c1ccccc1)c1ccccc1 (stereo not given),inhibition,[1],5%
COc1cccc(OC)c1C[S+]([O-])c1ncccc1C(=O)Nc1ccncc1 (stereo not given),IC50,[2],26000 nM
same,half-life,[4],39.6 min
same,inhibition in vivo at 100 mg/kg,[8],60.7%
same,inhibition in vivo at 10 mg/kg,[10],12.7%
same,IC50,[5],> 100000 nM
same,half-life,[6],38.5 h
O=C(Nc1c2ccccc2nc2ccccc12)c1cccnc1[S+]([O-])C(c1ccccc1)c1ccccc1 (stereo not given),inhibition,[1],47.6%
COc1ccc2[nH]c([S+]([O-])Cc3ncc(C)c(OC)c3C)nc2c1 (stereo not given) [OMEPRAZOLE],ED50,[3],4.1 mg/kg
same,half-life,[11],19.2 min
same,half-life,[12],10.5 h
CCOc1ccc(C[S+]([O-])c2ncccc2C(=O)Nc2ccncc2)c(OCC)c1 (stereo not given),IC50,[2],400 nM
same,ED50,[3],11.2 mg/kg
same,half-life,[4],< 1.2 min
same,IC50,[5],> 100000 nM
same,half-life,[6],0.49 h
O=C(Nc1ccncc1)c1cccnc1[S+]([O-])C(c1ccccc1)c1ccccc1 (stereo not given),inhibition in vivo at 100 mg/kg,[8],30.2%
same,inhibition,[1],55%
Cc1ccc2cccc(NC(=O)c3cccnc3[S+]([O-])C(c3ccccc3)c3ccccc3)c2n1 (stereo not given),inhibition,[1],24.4%
O=C(Nc1ncccn1)c1cccnc1[S+]([O-])C(c1ccccc1)c1ccccc1 (stereo not given),inhibition,[13],inactive
CN(C)CCc1ccc(NC(=O)c2cccnc2[S+]([O-])C(c2ccccc2)c2ccccc2)cc1 (stereo not given),Inhibition,[14],7.4%
same,inhibition,[1],93.5%
COc1ncccc1NC(=O)c1cccnc1[S+]([O-])C(c1ccccc1)c1ccccc1 (stereo not given),inhibition,[13],inactive
CC(C)Cn1sc2ncccc2c1=O,IC50,[5],530 nM
COc1ccc(C[S+]([O-])c2ncccc2C(=O)Nc2ccncc2)c(OCCF)c1 (stereo not given),IC50,[2],1700 nM
same,ED50,[3],8.1 mg/kg
same,half-life,[4],< 1.2 min
same,IC50,[5],> 100000 nM
same,half-life,[6],3.3 h
Cc1c(OCC(F)(F)F)ccnc1C[S+]([O-])c1nc2ccccc2[nH]1 (stereo not given) [LANSOPRAZOLE],half-life,[11],16.8 min
same,half-life,[12],6.08 h
COc1cc(C)c(C[S+]([O-])c2ncccc2C(=O)Nc2ccncc2)c(OC)c1 (stereo not given),IC50,[2],460 nM
same,ED50,[3],5.7 mg/kg
same,half-life,[4],< 1.2 min
same,half-life,[11],257 min
same,IC50,[5],> 100000 nM
same,half-life,[6],0.09 h
COc1ccc(C[S+]([O-])c2ncccc2C(=O)Nc2ccncc2)cc1 (stereo not given),half-life,[4],128 min
same,inhibition in vivo at 100 mg/kg,[8],44.4%
same,inhibition,[1],33.1%
O=C(Nc1nccs1)c1cccnc1[S+]([O-])C(c1ccccc1)c1ccccc1 (stereo not given),inhibition,[1],14.7%
O=C(Nc1cccc2ccccc12)c1cccnc1[S+]([O-])C(c1ccccc1)c1ccccc1 (stereo not given),inhibition,[13],inactive
CN(C)c1ccc(NC(=O)c2cccnc2[S+]([O-])C(c2ccccc2)c2ccccc2)cc1 (stereo not given),inhibition,[1],58.3%
O=C(Nc1ccccn1)c1cccnc1[S+]([O-])C(c1ccccc1)c1ccccc1 (stereo not given),Inhibition,[14],8%
O=c1c2cccnc2sn1-c1ccncc1,IC50,[5],220 nM
COc1ccc(C[S+]([O-])c2ncccc2C(=O)Nc2ccncc2)c(OCCO)c1 (stereo not given),IC50,[2],59000 nM
same,half-life,[4],< 1.2 min
same,half-life,[6],1.78 h
O=C(NC1CCN(Cc2ccccc2)CC1)c1cccnc1[S+]([O-])C(c1ccccc1)c1ccccc1 (stereo not given),inhibition,[15],inactive
COc1ccc(C[S+]([O-])c2ncccc2C(=O)Nc2ccncc2)c(OC)c1OC (stereo not given),half-life,[4],27 min
same,half-life,[6],116 h
same,inhibition,[1],19.6%
COc1cc(OC)c(C[S+]([O-])c2ncccc2C(=O)Nc2ccncc2)c(OC)c1 (stereo not given),IC50,[2],1200 nM
same,ED50,[3],6.8 mg/kg
same,half-life,[4],< 1.2 min
same,half-life,[11],17.4 min
same,IC50,[5],7300 nM
same,half-life,[6],< 0.03 h
O=C(Nc1cnccn1)c1cccnc1[S+]([O-])C(c1ccccc1)c1ccccc1 (stereo not given),inhibition,[13],inactive
COCOCCOc1cc(OC)ccc1C[S+]([O-])c1ncccc1C(=O)Nc1ccncc1 (stereo not given),IC50,[7],2000 nM
same,half-life,[4],< 1.2 min
same,inhibition in vivo at 10 mg/kg,[10],76.6%
same,inhibition in vivo at 3 mg/kg,[16],14.4%
same,half-life,[6],2.75 h
Cc1ccc(C(c2ccc(C)cc2)[S+]([O-])c2ncccc2C(=O)Nc2cccc3ncccc23)cc1 (stereo not given),inhibition in vivo at 100 mg/kg,[8],30.4%
same,inhibition,[1],74.1%
O=C(Nc1ccc2ncccc2c1)c1cccnc1[S+]([O-])C(c1ccccc1)c1ccccc1 (stereo not given),inhibition in vivo at 100 mg/kg,[8],21.7%
same,inhibition,[1],61.8%
COc1ccnc(C[S+]([O-])c2nc3ccc(OC(F)F)cc3[nH]2)c1OC (stereo not given) [PANTOPRAZOLE],half-life,[11],70.2 min
same,half-life,[12],23.1 h
COc1cc(OC)c(C[S+]([O-])c2ncccc2C(=O)Nc2ccncc2)cc1Br (stereo not given),IC50,[2],1900 nM
same,half-life,[4],4.2 min
same,inhibition in vivo at 100 mg/kg,[8],34.8%
same,half-life,[6],28.8 h
COc1ccc(C[S+]([O-])c2ncccc2C(=O)Nc2ccncc2)c(OC)c1 (stereo not given),IC50,[2],590 nM
same,ED50,[3],4.2 mg/kg
same,half-life,[4],< 1.2 min
same,half-life,[11],2310 min
same,IC50,[5],> 100000 nM
same,half-life,[6],0.84 h
same,half-life,[12],> 100 h
COc1ccc(C[S+]([O-])c2ncccc2C(=O)Nc2ccncc2)c(OC)c1C (stereo not given),IC50,[2],16600 nM
same,half-life,[4],7.2 min
same,IC50,[5],> 100000 nM
same,half-life,[6],11.6 h
COc1cc(OC)c(OC)cc1C[S+]([O-])c1ncccc1C(=O)Nc1ccncc1 (stereo not given),half-life,[4],< 1.2 min
same,inhibition in vivo at 100 mg/kg,[8],21.7%
same,IC50,[5],> 100000 nM
same,half-life,[6],0.14 h
same,inhibition,[1],32.5%
O=C(Nc1cccnc1)c1cccnc1[S+]([O-])C(c1ccccc1)c1ccccc1 (stereo not given),inhibition,[9],inactive
same,inhibition,[1],43.7%
Cc1ccc(C(c2ccc(C)cc2)[S+]([O-])c2ncccc2C(=O)Nc2ccncc2)cc1 (stereo not given),IC50,[2],1500 nM
same,inhibition in vivo at 100 mg/kg,[8],48.1%
